The target in test [1] is T1, Hexokinase-1 (Rattus norvegicus) (UniProt P05708).
T1 sequence (whole entry): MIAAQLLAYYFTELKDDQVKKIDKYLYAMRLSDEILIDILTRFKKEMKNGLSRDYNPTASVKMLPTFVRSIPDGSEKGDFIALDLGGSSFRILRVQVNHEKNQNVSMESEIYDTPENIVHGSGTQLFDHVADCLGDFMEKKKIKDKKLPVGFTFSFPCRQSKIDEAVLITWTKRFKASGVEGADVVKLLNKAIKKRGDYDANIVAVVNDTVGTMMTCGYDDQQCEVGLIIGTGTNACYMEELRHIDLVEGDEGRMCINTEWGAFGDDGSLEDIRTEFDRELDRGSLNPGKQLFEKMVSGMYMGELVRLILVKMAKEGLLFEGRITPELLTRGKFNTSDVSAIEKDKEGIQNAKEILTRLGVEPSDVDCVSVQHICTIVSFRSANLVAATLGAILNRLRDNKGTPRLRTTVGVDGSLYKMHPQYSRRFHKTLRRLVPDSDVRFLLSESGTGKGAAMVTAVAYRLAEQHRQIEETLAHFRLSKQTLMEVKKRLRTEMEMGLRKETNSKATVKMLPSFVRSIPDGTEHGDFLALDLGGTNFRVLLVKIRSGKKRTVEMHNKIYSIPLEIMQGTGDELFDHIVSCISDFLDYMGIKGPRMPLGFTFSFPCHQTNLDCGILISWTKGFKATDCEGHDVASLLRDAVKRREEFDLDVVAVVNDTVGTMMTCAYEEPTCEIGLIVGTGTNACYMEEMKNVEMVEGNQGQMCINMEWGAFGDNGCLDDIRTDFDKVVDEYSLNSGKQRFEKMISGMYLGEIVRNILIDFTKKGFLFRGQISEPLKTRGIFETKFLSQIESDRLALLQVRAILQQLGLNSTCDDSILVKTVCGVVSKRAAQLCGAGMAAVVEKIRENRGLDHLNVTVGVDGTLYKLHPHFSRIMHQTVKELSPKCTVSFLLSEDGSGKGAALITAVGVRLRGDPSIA
Description: Time dependent inhibition of Hexokinase type I activity after 6 h, at 22 degrees celsius, at 5 mM compound.

In test [2] the test system is Saccharomyces cerevisiae. Kind of test: Compound was tested for time dependent inhibition of hexokinase activity after 6 hr, at 22 degrees celsius, with 5 mM ATP derivative in yeast hexokinase.
Test [3] has as its system Saccharomyces cerevisiae. Kind of test: Substrate activity against yeast hexokinase as 1:1 Mg complexes at 5.0 mM. A digest of the protocol: (§1)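 Hexokinase activity read at 22 °C as A340 change, coupled to glucose-6-phosphate dehydrogenase, in 0.05 M Tris-HCl pH 7.6 with 6.6 mM MgCl2, 10 mM α-D-glucose and 0.93 mM NADP. Donor was 5.0 mM MgATP derivative (1:1 Mg complex) in place of ATP. Yeast HK was isoelectric-focused. Rat HK I and III came from electrofocused liver extract, HK II from dialysed muscle extract.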

The target in test [4] is Thymidine kinase (Escherichia coli) (UniProt P23331). Kind of test: Compound was tested for the initial inhibition of thymidine kinase by 1.4 mM compound in the presence of 5.7 mM ATP in Escherichia coli.
For test [5], the target named is T2, Hexokinase-2 (Rattus norvegicus) (UniProt P27881).
T2 sequence (whole entry): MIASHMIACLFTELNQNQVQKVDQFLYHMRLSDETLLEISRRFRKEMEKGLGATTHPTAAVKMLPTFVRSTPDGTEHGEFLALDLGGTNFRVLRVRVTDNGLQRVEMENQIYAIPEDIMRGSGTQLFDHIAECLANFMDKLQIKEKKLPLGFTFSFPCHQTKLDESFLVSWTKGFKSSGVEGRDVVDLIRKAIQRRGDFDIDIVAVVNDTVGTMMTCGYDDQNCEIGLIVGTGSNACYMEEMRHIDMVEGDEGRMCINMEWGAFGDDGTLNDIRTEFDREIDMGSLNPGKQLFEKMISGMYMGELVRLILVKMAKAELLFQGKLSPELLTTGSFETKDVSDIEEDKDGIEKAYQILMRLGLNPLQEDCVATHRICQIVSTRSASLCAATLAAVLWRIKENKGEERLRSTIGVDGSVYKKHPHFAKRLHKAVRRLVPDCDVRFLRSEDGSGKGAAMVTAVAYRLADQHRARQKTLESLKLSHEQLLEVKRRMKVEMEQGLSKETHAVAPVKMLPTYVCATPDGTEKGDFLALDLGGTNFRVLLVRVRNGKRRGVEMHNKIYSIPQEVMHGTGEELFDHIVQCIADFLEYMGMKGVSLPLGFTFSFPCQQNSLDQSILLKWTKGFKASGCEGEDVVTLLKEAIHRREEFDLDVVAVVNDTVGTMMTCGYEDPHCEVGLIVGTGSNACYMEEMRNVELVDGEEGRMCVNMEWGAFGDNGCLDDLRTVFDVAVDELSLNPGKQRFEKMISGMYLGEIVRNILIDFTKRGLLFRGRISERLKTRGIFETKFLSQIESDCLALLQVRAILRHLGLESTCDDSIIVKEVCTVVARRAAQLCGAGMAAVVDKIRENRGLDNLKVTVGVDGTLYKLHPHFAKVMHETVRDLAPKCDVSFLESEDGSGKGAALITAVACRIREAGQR
Kind of test: Substrate activity against Rat hexokinase II as 1:1 Mg complex at 5.0 mM. A digest of the protocol:
as §1

Test [6] concerns the target T2, Hexokinase-2 (Rattus norvegicus). Description: Time dependent inhibition of hexokinase 2 activity after 6 h, at 5 mM compound.
The target in test [7] is T3, Hexokinase-3 (Rattus norvegicus) (UniProt P27926).
T3 sequence (whole entry): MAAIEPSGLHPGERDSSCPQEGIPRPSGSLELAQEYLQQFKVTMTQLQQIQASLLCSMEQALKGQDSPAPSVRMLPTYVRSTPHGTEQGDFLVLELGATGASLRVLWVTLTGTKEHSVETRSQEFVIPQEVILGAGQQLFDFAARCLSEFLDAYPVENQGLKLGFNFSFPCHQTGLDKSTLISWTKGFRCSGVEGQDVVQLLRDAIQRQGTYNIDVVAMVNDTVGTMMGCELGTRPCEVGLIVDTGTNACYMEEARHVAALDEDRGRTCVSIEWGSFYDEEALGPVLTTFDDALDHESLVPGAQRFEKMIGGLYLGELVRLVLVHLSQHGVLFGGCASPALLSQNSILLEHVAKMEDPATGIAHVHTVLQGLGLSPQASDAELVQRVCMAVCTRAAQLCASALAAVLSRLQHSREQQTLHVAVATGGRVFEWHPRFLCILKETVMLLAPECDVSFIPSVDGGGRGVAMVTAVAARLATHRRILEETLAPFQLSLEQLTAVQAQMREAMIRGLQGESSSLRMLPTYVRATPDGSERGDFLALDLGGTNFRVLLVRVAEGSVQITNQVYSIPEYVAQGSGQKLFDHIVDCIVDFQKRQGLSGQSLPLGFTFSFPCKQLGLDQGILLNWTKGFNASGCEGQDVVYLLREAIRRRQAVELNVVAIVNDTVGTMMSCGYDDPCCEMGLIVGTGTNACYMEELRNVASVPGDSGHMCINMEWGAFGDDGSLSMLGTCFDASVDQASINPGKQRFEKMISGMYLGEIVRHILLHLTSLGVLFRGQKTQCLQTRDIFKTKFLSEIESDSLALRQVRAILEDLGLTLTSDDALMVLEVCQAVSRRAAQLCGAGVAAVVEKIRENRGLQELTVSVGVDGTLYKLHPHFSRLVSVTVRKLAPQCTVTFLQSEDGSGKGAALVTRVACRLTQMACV
Description: Substrate activity for rat hexokinase III as 1:1 Mg complex at 5.0 mM. A digest of the protocol: as §1

Test [8] addresses T1, Hexokinase-1 (Rattus norvegicus). Description: Substrate activity for rat hexokinase I as 1:1 Mg complex at 5.0 mM. A digest of the protocol: as §1
For test [9], the target named is T3, Hexokinase-3 (Rattus norvegicus). Kind of test: Time dependent inhibition of Hexokinase type III activity after 6 h, at 22 degrees celsius, at 5 mM.
Test [10] in a line: Tested for the velocity of 2.8 mM compound relative to that of 2.8 mM MgATP in the assay. A digest of the protocol: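 E. coli TK substrate test. 0.5 h after adding inhibitor, the mixture was diluted to 2.8 mM derivative in thymidine assay medium without ATP and with 1.42 mM MnCl2. Incubated 15 min at 37 °C, in the linear range. [14C]TMP formed was compared with that from 2.8 mM ATP under the same conditions.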

In test [11] the target is Thymidine kinase (Escherichia coli) (UniProt P23331). Description: Compound was tested for the lose of thymidine kinase activity after 6 h, at 0 degrees celsius, with 10 mM ATP derivative. values were expressed in percent.
Test [12] shares this target. Kind of test: Compound was tested for the loss of Thymidine kinase activity from Escherichia coli after 6 h at 0 degrees C at 10 mM.
Test [13] has as its target T1, Hexokinase-1 (Rattus norvegicus). Kind of test: Time dependent inhibition of Hexokinase, type I activity after 6 h, at 22 degrees celsius, at 5 mM compound.
Test [14] has as its target Thymidine kinase (Escherichia coli) (UniProt P23331). Kind of test: Compound was tested for the initial inhibition of Thymidine kinase by 1.4 mM compound in the presence of 5.7 mM ATP.
Test [15] relates to Saccharomyces cerevisiae. Kind of test: Compound was tested for time dependent inhibition of hexokinase activity after 6 h at 22 degrees celsius, with 5 mM compound in yeast hexokinase.
A short description of test [16]: Extent of inactivation caused by the compound was reported. The format is functional.
In test [17] the target is Thymidine kinase (Escherichia coli) (UniProt P23331). Kind of test: Compound was tested for the initial inhibition of thymidine kinase by 1.4 mM compound in the presence of 5.7 mM ATP.
The target of test [18] is T3, Hexokinase-3 (Rattus norvegicus). Kind of test: Time dependent inhibition of Hexokinase type III activity after 6 hr, at 22 degrees celsius, at 5 mM compound.
Test [19] addresses Thymidine kinase (Escherichia coli) (UniProt P23331). Description: Compound tested for the loss of thymidine kinase activity from Escherichia coli after 6 hr at 0 degrees C at 10 mM.
Test [20] deals with T3, Hexokinase-3 (Rattus norvegicus). Description: Time dependent inhibition of Hexokinase type III activity after 6 h, at 0 degrees celsius, at 10 mM.
Test [21] concerns the target T2, Hexokinase-2 (Rattus norvegicus). Description: Time dependent inhibition of hexokinase 2 activity after 6 h, at 10 mM compound.
For test [22], the target named is T1, Hexokinase-1 (Rattus norvegicus). Kind of test: Time dependent inhibition of Hexokinase type I activity after 6 h, at 0 degrees celsius, at 10 mM compound.
The test system of test [23] is Saccharomyces cerevisiae. Description: Time dependent inhibition of hexokinase activity after 6 hr, at 22 degrees celsius, with 5 mM ATP derivative in yeast.

We go through five molecules from ChEMBL document CHEMBL1122206, “Use of adenine nucleotide derivatives to assess the potential of exo-active-site-directed reagents as species- or isozyme-specific enzyme inactivators. 5. Interactions of adenosine 5'-triphosphate derivatives with rat pyruvate kinases, Escherichia coli thymidine kinase, and yeast and rat …” (1982).

Sequence of Thymidine kinase (Escherichia coli) (P23331 whole entry, looked up): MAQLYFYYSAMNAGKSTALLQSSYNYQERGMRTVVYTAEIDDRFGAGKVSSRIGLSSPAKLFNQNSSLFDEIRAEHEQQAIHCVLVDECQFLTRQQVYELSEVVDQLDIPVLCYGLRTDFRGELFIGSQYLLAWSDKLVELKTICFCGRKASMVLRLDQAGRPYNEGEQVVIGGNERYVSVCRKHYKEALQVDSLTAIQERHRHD

For `O=C(CI)NCCNc1ncnc2c1ncn2[C@@H]1O[C@H](COP(=O)(O)OP(=O)(O)OP(=O)(O)O)[C@@H](O)[C@H]1O`, the inhibition in [1] was found to be 0%; with Saccharomyces cerevisiae [2] it was 0%; in [4] it was 3%; in test [6], 0%; in test [9], 0%; in [11], 0%. The Relative velocity came to 0.75 in the test on Saccharomyces cerevisiae [3], 0.34 in [5], 0.5 in test [7] and 0.58 in test [8]. The same molecule returned a Velocity in [10] of 35%.
Turning to `O=C(CI)NCCCNc1ncnc2c1ncn2[C@@H]1O[C@H](COP(=O)(O)OP(=O)(O)OP(=O)(O)O)[C@@H](O)[C@H]1O`, the inhibition stood at 0% in test [12]; 0% in [6]; 0% in [9]; 0% in test [13]; 6% in [14]; 0% in the test with Saccharomyces cerevisiae [15]. In test [10], this molecule displayed a Velocity of 32%.
As to `O=C(CI)NCCCCCCNc1ncnc2c1ncn2[C@@H]1O[C@H](COP(=O)(O)OP(=O)(O)OP(=O)(O)O)[C@@H](O)[C@H]1O`, the Inactivation in test [16] was greater than 90%. For the same molecule, the inhibition in [17] is 0%; in test [18], 33%; in [6] it was 35%; in test [19], 0%.
Take `O=C(CI)NCC(=O)NCCCCCCNc1ncnc2c1ncn2[C@@H]1O[C@H](COP(=O)(O)OP(=O)(O)OP(=O)(O)O)[C@@H](O)[C@H]1O`: the inhibition in test [20], in [21] and in test [22] was 0% throughout. Moreover, the Relative velocity in the test on Saccharomyces cerevisiae [3] is 0.52; in [5], 0.63; in [7] it was 2.06; in test [8] it was 0.92. In test [10], this molecule came in with a Velocity of 63%.
Take `O=C(CI)NCCCCNc1ncnc2c1ncn2[C@@H]1O[C@H](COP(=O)(O)OP(=O)(O)OP(=O)(O)O)[C@@H](O)[C@H]1O`: the inhibition in test [17] was found to be 39%; in the test with Saccharomyces cerevisiae [23], 0%; in test [18], 0%; in test [6], 0%; in test [19], 0%. In addition, the Velocity in test [10] worked out at 68%.
